Here are results for two molecules from ChEMBL document CHEMBL5543129, “Peptide Inhibitor Targeting the Extraterminal Domain in BRD4 Potently Suppresses Breast Cancer Both In Vitro and In Vivo” (J Med Chem, 2024).

The source made the active and inactive calls. No cut-off for these calls is given here. Square brackets hold non-standard residues; d marks the D form. Peptide text beside a SMILES is read from it. Hyp = O=C(O)[C@@H]1C[C@@H](O)CN1; Ahx = NCCCCCC(=O)O

In data set [1] the test system is Mus musculus. Nature of the data set: Downregulation of JMJD6 mRNA expression in BALB/c mouse tumor xenografted with human MCF7 cells at 25 mg/kg, ip administered every 2 days by RT-qPCR analysis. In kind it is functional, organism-based. On the technique in general: In xenograft studies the graft and the host belong to different species.
Data set [2] deals with MDA-MB-231. Nature of the data set: Downregulation of CCND1 gene expression in human MDA-MB-231 cells at 10 uM incubated for 6 hrs by RT-qPCR analysis. In kind it is functional, cell-based. Put shortly: (§1)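 Cells treated with peptide (10 μM) for 6 h; c-Myc, N-myc and CCND1 mRNA measured by RT-qPCR. Three biological repeats.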
Data set [3] in a line: Toxicity in BALB/c mouse xenografted with human MCF7 cells assessed as change in spleen morphology at 12.5 mg/kg, ip administered every 2 days in presence of 50 mg/kg JQ1. It counts as organism-based. To be noted: in vivo, 48 h.
Data set [4] has as its system MCF7. Nature of the data set: Antiproliferative activity against human MCF7 cells at 10 uM incubated for 1 week in presence of 5 uM JQ1 by CellTiter 96 Aqueous One Solution based assay. In kind it is functional, cell-based. The following applies: time 1.0 weeks. Put shortly: (§2)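 Cells seeded at 2 × 10^3/well and treated with peptide (10 μM) alone or combined with JQ1 (5 μM), iJMJD6 (10 μM) or ICI (2.5 μM), as the line states. Viability read by MTS reagent, 1 h at 37 °C, A490. Three biological repeats.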

Data set [5] can be described thus: Downregulation of JMJD6 protein expression in BALB/c mouse tumor xenografted with human MDA-MB-231 cells assessed as fold change in remaining JMJD6 level at 25 mg/kg, ip administered every 2 days by immunoblotting analysis. In kind it is functional. Summed up:
(§3)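 Tumours taken from xenograft mice dosed with peptide at 25 mg/kg ip every 2 days. […] Three repeats.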

Data set [6] is described as follows: Downregulation of […] protein expression in human MDA-MB-231 cells assessed as fold change in […] at 10 uM incubated for 24 hrs by immunoblotting analysis (reference value: 1). In kind it is functional. Summed up:
(§4)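 Cells treated with peptide (10 μM) for 24 h. Lysates in Tris/NaCl/EDTA/1% Triton X-100, run on 10% SDS-PAGE and immunoblotted with ECL detection. β-actin as loading control. Three repeats, quantified against untreated cells.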
(Immunoblotting shows a protein as a band on a membrane.)

The nature of data set [7]: Downregulation of JMJD6 protein expression in human MCF7 cells assessed as fold change in remaining JMJD6 level at 10 uM incubated for 24 hrs by immunoblotting analysis (reference value: 1). It counts as functional. Put shortly: as §4
A short description of data set [8]: Downregulation of c-Myc protein expression in human MDA-MB-231 cells assessed as fold change in remaining c-Myc level at 10 uM incubated for 24 hrs by immunoblotting analysis (reference value: 1). It counts as functional. Put shortly:
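Cells (MCF7 or MDA-MB-231 in DMEM, 10% FBS, 37 °C, 5% CO2) are treated with peptide for 24 h. Lysates are taken in Tris/NaCl/EDTA/1% Triton buffer and run on 10% SDS-PAGE. Immunoblots are normalised to β-actin loading control; three repeats.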

The test system of data set [9] is MCF7. As to the kind of experiment: Downregulation of c-Myc gene expression in human MCF7 cells at 10 uM incubated for 6 hrs by RT-qPCR analysis. It counts as functional, cell-based. Put shortly: as §1
(Quantitative PCR measures a nucleic acid by following its amplification.)

Data set [10] has as its system MCF7. As to the kind of experiment: Antiproliferative activity against human MCF7 cells at 10 uM incubated for 1 week in presence of JMJD6 inhibitor by CellTiter 96 Aqueous One Solution based assay. It counts as functional, cell-based. The following applies: time 1.0 weeks. Summed up:
as §2

Data set [11] can be described thus: Toxicity in BALB/c mouse xenografted with human MDA-MB-231 cells assessed as change in liver morphology at 12.5 mg/kg, ip administered every 2 days in presence of 50 mg/kg JQ1. It counts as organism-based. The following applies: in vivo, 48 h. Summed up: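 Female BALB/c nude mice (4–6 weeks) carried sc MDA-MB-231 xenografts (5 × 10^6 cells) and were randomized at about 50 mm3. Peptide (12.5 mg/kg ip in saline) and JQ1 (50 mg/kg ip, DMSO/10% HPBCD 1:10) were given every 2 days, alone or combined. Body weight was recorded, and heart, liver, spleen, lung and kidney morphology and weight were assessed.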

Data set [12] relates to T47D. Nature of the data set: Inhibition of cell migration in human T47D cells at 10 uM incubated for 24 hrs in presence of JMJD6 inhibitor by inverted microscopic analysis. It counts as functional, cell-based. Put shortly:
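Cells are seeded at 5 × 10^5/well and scratched at 80–90% confluence. They are kept in serum-free medium with peptide (10 μM); partner agents are JQ1 5 μM, iJMJD6 10 μM, or ICI 2.5 μM. Wound area is imaged by inverted microscope at 0 and 12 or 24 h. Wound closure % = (A0−A1)/A0 × 100. Three biological repeats.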

Data set [13] is described as follows: Toxicity in BALB/c mouse xenografted with human MCF7 cells assessed as change in kidney weight at 12.5 mg/kg, ip administered every 2 days in presence of 50 mg/kg JQ1. It counts as organism-based. To be noted: in vivo, 48 h.
The test system of data set [14] is MCF7. Nature of the data set: Antiproliferative activity against human MCF7 cells at 10 uM incubated for 1 week in presence of tamoxifen by CellTiter 96 Aqueous One Solution based assay. In kind it is functional, cell-based. To be noted: time 1.0 weeks. Put shortly:
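Tamoxifen-resistant MCF7 or T47D cells treated with peptide (10 μM) or tamoxifen (3 μM), alone or combined. Viability read by MTS reagent, 1 h at 37 °C, A490.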

The nature of data set [15]: Toxicity in BALB/c mouse xenografted with human MCF7 cells assessed as change in body weight at 2.5 mg/kg, ip administered every 2 days in presence of 12.5 mg/kg fulvestrant. It counts as organism-based. The following applies: in vivo, 48 h.
The nature of data set [16]: Downregulation of CCND1 protein expression in human MCF7 cells assessed as fold change in remaining CCND1 level at 10 uM incubated for 24 hrs by immunoblotting analysis (reference value: 1). In kind it is functional. Summed up: as §4
In data set [17] the test system is Mus musculus. As to the kind of experiment: Downregulation of c-Myc mRNA expression in BALB/c mouse tumor xenografted with human MDA-MB-231 cells at 25 mg/kg, ip administered every 2 days by RT-qPCR analysis. It counts as functional, organism-based. Put shortly:
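Female BALB/c nude mice (4–6 weeks) implanted subcutaneously with 5 × 10^6 cells in PBS. For MCF7 grafts, estrogen (E2, 10–2 M) is brushed on every 2 days. Treatment starts at ~50 mm3 after randomization, with peptide in normal saline ip every 2 days. Tumour mRNA is measured by RT-qPCR.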

The test system of data set [18] is MCF7. Nature of the data set: Downregulation of […] gene expression in human MCF7 cells at 10 uM incubated for 6 hrs by RT-qPCR analysis. In kind it is functional, cell-based. Put shortly:
as §1

Data set [19] concerns Mus musculus. Nature of the data set: Downregulation of CCND1 mRNA expression in BALB/c mouse tumor xenografted with human MDA-MB-231 cells at 25 mg/kg, ip administered every 2 days by RT-qPCR analysis. It counts as functional, organism-based.
The test system of data set [20] is MDA-MB-231. As to the kind of experiment: Antiproliferative activity against human MDA-MB-231 cells at 10 uM incubated for 1 week in presence of 5 uM JQ1 by CellTiter 96 Aqueous One Solution based assay. It counts as functional, cell-based. To be noted: time 1.0 weeks. Summed up:
as §2

A short description of data set [21]: Toxicity in BALB/c mouse xenografted with human MCF7 cells assessed as change body weight at 12.5 mg/kg, ip administered every 2 days in presence of 50 mg/kg JQ1. In kind it is organism-based. To be noted: in vivo, 48 h.
Data set [22] is described as follows: Downregulation of N-myc protein expression in BALB/c mouse tumor xenografted with human MDA-MB-231 cells assessed as fold change in remaining N-myc level at 25 mg/kg, ip administered every 2 days by immunoblotting analysis. In kind it is functional. Summed up: as §3
The nature of data set [23]: Toxicity in BALB/c mouse xenografted with human MCF7 cells assessed as change in liver weight at 12.5 mg/kg, ip administered every 2 days in presence of 50 mg/kg JQ1. It counts as organism-based. The following applies: in vivo, 48 h.

For `CC[C@H](C)[C@H](NC(=O)[C@H](Cc1ccc(O)cc1)NC(=O)[C@@H]1C[C@@H](O)CN1C(=O)[C@H](C)NC(=O)[C@@H](NC(=O)CCCCCNC(=O)[C@H](CCC(=O)O)NC(=O)CNC(=O)[C@H](CS)NC(=O)[C@H](CCCCN)NC(=O)[C@H](Cc1ccccc1)NC(=O)[C@H](CCCCN)NC(=O)[C@H](CCC(N)=O)NC(=O)[C@H](CC(N)=O)NC(=O)[C@H](CCCNC(=N)N)NC(=O)[C@H](CCCNC(=N)N)NC(=O)[C@H](CCCNC(=N)N)NC(=O)[C@H](CCCNC(=N)N)NC(=O)[C@H](CCC(N)=O)NC(=O)[C@H](CCCNC(=N)N)NC(=O)[C@H](CCCNC(=N)N)NC(=O)[C@H](CCCCN)NC(=O)[C@H](CCCCN)NC(=O)[C@H](CCCNC(=N)N)NC(=O)CNC(=O)[C@@H](N)Cc1ccc(O)cc1)[C@@H](C)CC)C(=O)O` (H-YGRKKRRQRRRRNQKFKCGE[Ahx]IA[Hyp]YI-OH), the result in data set [1] was inactive. Also, the result in [2], in [4], in data set [9], in data set [10], in data set [14] and in data set [17] was Active. The result in [18], in data set [19] and in data set [20] was Active. For the same molecule, the Activity result in data set [3], in data set [11], in data set [13], in data set [15], in [21] and in data set [23] was “Non-Toxic” in each case. For the same molecule, the “fold change (FC)” value is 0.48 in data set [5]; 0.68 in data set [6]; 0.5 in data set [7]; 0.85 in data set [8]; 0.58 in [16]; 0.13 in data set [22]. The inhibition result in data set [12] was “Active”.

For H-YGRKKRRQRRRRNQKFKCGE-OH, the result in [1] was inactive. The result in [2], in [4], in data set [9], in data set [10], in data set [14] and in data set [17] was Active. For the same molecule, the result in data set [18], in data set [19] and in data set [20] was Active. The Activity entry in data set [3], in data set [11], in [13], in data set [15], in data set [21] and in data set [23] was “Non-Toxic” each time. Moreover, the “fold change (FC)” value in data set [5] worked out at 0.98; in data set [6], 0.72; in data set [7], 0.91; in [8] it was 0.77; in data set [16], 0.68; in [22], 0.38. The inhibition entry in [12] is “Active”.
